From ChEMBL document CHEMBL4145692, “Discovery of a Locally and Orally Active CXCL12 Neutraligand (LIT-927) with Anti-inflammatory Effect in a Murine Model of Allergic Airway Hypereosinophilia” (J Med Chem, 2018)
Converted amounts (≈) assume the structure as drawn. The source made the active and inactive calls. The rule behind the calls is not given here.

Assays:
[1] = target: T1, Stromal cell-derived factor 1 (Homo sapiens, UniProt P48061); experiment: Binding affinity to Texas Red-labelled CXCL12 (unknown origin) assessed as inhibition of CXCL12-Texas Red binding to EGFP-labeled human CXCR4 expressed in HEK293 cell membranes pre-incubated for 1 hr by FRET-based binding assay
T1 sequence (P48061 whole entry): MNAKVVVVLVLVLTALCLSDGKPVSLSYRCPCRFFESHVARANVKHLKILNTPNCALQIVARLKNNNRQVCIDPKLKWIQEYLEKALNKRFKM
Summary of the method: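 HEK-293 cells stably expressing human EGFP-CXCR4, 10⁶ cells/ml in HEPES buffer pH 7.4 with 0.1% BSA, 21 °C. CXCL12-Texas Red (100 nM) was preincubated 1 h at room temperature with compound or DMSO, then added at t=150 s. FRET read as loss of EGFP emission at 510 nm (excitation 470 nm) up to equilibrium. Ki from dose-response curves.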

[2] = Kinetic solubility in pH 7.4 HEPES-BSA buffer at 5 uM incubated for 24 hrs at 20 degC by HPLC method; assay type: physicochemical; conditions: read-out: Kinetic_solubility
Summary of the method: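 Compound added from 10 mM DMSO stock to 5 μM in pH 7.4 HEPES-BSA buffer (1 g/L BSA), shaken 24 h at 20 °C. After centrifugation, supernatant concentration measured by HPLC against 5 and 10 μM standards.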

[3] = Thermodynamic solubility in pH 7.4 PBS buffer incubated for 24 hrs at 22 degC by HPLC method; assay type: physicochemical; conditions: read-out: Therm_solubility
Summary of the method: (§1)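 Powder dissolved to saturation in pH 7.4 PBS (100 mM sodium phosphate, 150 mM NaCl), or in PBS with 10% Cdx, and shaken 24 h. After centrifugation, supernatant quantified by HPLC against a per-compound calibration line prepared from the DMSO stock.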

[4] = Thermodynamic solubility in pH 7.4 PBS/Cdx buffer incubated for 24 hrs at 22 degC by HPLC method; assay type: physicochemical; conditions: read-out: Therm_solubility; summary of the method: as §1
[5] = Chemical stability in pH 7.4 PBS buffer assessed as parent compound remaining at 10 uM incubated for 24 hrs by RP-HPLC method; assay type: physicochemical; conditions: read-out: Stability
Summary of the method: (§2)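 Compound diluted from DMSO stock to 10 μM final (1% DMSO) in PBS pH 7.4, or in PBS with 10% w/w (2-hydroxypropyl)-β-cyclodextrin. Sampled at t0, 2, 4, 6 and 24 h and injected directly onto RP-HPLC. Percent remaining relative to t0 from peak area.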

[6] = Chemical stability in pH 7.4 PBS/Cdx buffer assessed as parent compound remaining at 10 uM incubated for 24 hrs by RP-HPLC method; assay type: physicochemical; conditions: read-out: Stability; summary of the method: as §2
Mus musculus [7] = experiment: Inhibition of eosinophil infiltration in Balb/c mouse model of 8 day model of allergic eosinophilic airway inflammation at 300 nmol/kg dosed intranasally 2 hrs before ovalbumin challenge by hemocytometry; assay type: functional; conditions: inhaled or nasal
Summary of the method: (§3)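 OVA/alum-sensitized Balb/c mice challenged intranasally with OVA on days 5–7. Compounds at 300 nmol/kg in 10% PBS/Cdx given intranasally 2 h before each challenge. BAL 24 h after the last challenge; eosinophils, neutrophils and lymphocytes counted by hemocytometer and differential cytospin; n=6/group.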

Mus musculus [8] = experiment: Inhibition of macrophages infiltration in Balb/c mouse model of 8 day model of allergic eosinophilic airway inflammation at 300 nmol/kg dosed intranasally 2 hrs before ovalbumin challenge by hemocytometry; assay type: functional, organism-based
Mus musculus [9] = experiment: Inhibition of lymphocytes infiltration in Balb/c mouse model of 8 day model of allergic eosinophilic airway inflammation at 300 nmol/kg dosed intranasally 2 hrs before ovalbumin challenge by hemocytometry; assay type: functional, organism-based; summary of the method: as §3
[10] = target: T1, Stromal cell-derived factor 1; experiment: Binding affinity to CXCL12 (unknown origin) assessed as inhibition of CXCL12 -induced increase in intracellular calcium level in EGFP-tagged CXCR4 expressing HEK cells at 10 uM; assay type: cell-based
Summary of the method: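 TRIC-r calcium assay, neutraligand protocol. Compound at 10 μM (DMSO control) tested against calcium responses triggered by 5 nM of each chemokine on its receptor line: CXCL12 on EGFP-CXCR4⁺ HEK, CCL17 or CCL22 on EGFP-CCR4⁺ HEK, CCL5 on EGFP-CCR5⁺ HEK, CCL2 on EGFP-CCR2⁺ HEK. Mean ± SD, n=3.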

Mus musculus [11] = experiment: Toxicity in Balb/c mouse model of hypereosinophilia assessed as reduction in body weight at 12.6 umol/kg, ip dosed daily 2 hrs before allergen challenge for 3 days and measured 24 hrs after last dose; assay type: organism-based; conditions: in vivo
Summary of the method: (§4)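 Same OVA model with i.p. dosing 2 h before each of the three challenges: neutraligands 350 μmol/kg in PBS/CMC 1%, AMD3100 12.6 μmol/kg, dexamethasone 2.5 μmol/kg. Body and spleen weight loss recorded 24 h after three daily administrations; n=6/group.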

Mus musculus [12] = experiment: Toxicity in Balb/c mouse model of hypereosinophilia assessed as reduction in spleen weight at 12.6 umol/kg, ip dosed daily 2 hrs before allergen challenge for 3 days and measured 24 hrs after last dose; assay type: organism-based; conditions: in vivo; summary of the method: as §4
Mus musculus [13] = experiment: Toxicity in Balb/c mouse model of hypereosinophilia assessed as reduction in spleen weight at 350 umol/kg, ip dosed daily 2 hrs before allergen challenge for 3 days and measured 24 hrs after last dose; assay type: organism-based; set-up: scale not given: the % may be the effect or the level left; conditions: in vivo; summary of the method: as §4
Mus musculus [14] = experiment: Toxicity in Balb/c mouse model of hypereosinophilia assessed as reduction in body weight at 350 umol/kg, ip dosed daily 2 hrs before allergen challenge for 10 days and measured 24 hrs after last dose; assay type: organism-based; conditions: in vivo
Summary of the method: (§5)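 Mice given 10 daily administrations at 350 μmol/kg. Monitored for weight loss and for signs of toxicity, including prostration and bristly hair.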

Mus musculus [15] = experiment: Toxicity in Balb/c mouse model of hypereosinophilia assessed as prostration at 350 umol/kg, ip dosed daily 2 hrs before allergen challenge for 10 days and measured 24 hrs after last dose; assay type: organism-based; conditions: in vivo; summary of the method: as §5
Mus musculus [16] = experiment: Toxicity in Balb/c mouse model of hypereosinophilia assessed as induction of bristly hair at 350 umol/kg, ip dosed daily 2 hrs before allergen challenge for 10 days and measured 24 hrs after last dose; assay type: organism-based; conditions: in vivo; summary of the method: as §5
Mus musculus [17] = experiment: Toxicity in Balb/c mouse model of hypereosinophilia assessed as induction of liver lesions at 350 umol/kg, ip dosed daily 2 hrs before allergen challenge for […] and measured 24 hrs after last dose by Gomori's trichrome staining based histological analysis; assay type: organism-based; conditions: in vivo
Mus musculus [18] = experiment: Toxicity in Balb/c mouse model of hypereosinophilia assessed as induction of spleen lesions at 350 umol/kg, ip dosed daily 2 hrs before allergen challenge for […] and measured 24 hrs after last dose by Gomori's trichrome staining based histological analysis; assay type: organism-based; conditions: in vivo
Mus musculus [19] = experiment: Toxicity in Balb/c mouse model of hypereosinophilia assessed as induction of heart lesions at 350 umol/kg, ip dosed daily 2 hrs before allergen challenge for […] and measured 24 hrs after last dose by Gomori's trichrome staining based histological analysis; assay type: organism-based; conditions: in vivo
[20] = target: T2, C-C motif chemokine 5 (Homo sapiens) (UniProt P13501); experiment: Binding affinity to CCL5 (unknown origin) assessed as inhibition of CCL5-induced increase in intracellular calcium level in EGFP-tagged CCR5 expressing HEK cells at 10 uM
T2 sequence (whole entry): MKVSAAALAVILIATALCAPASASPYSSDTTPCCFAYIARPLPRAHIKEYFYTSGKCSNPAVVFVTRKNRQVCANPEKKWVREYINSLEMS

[21] = target: C-C motif chemokine 2 (Homo sapiens) (UniProt P13500); experiment: Binding affinity to CCL2 (unknown origin) assessed as inhibition of CCL2-induced increase in intracellular calcium level in EGFP-tagged CCR2 expressing HEK cells at 10 uM
Sequence of C-C motif chemokine 2 (Homo sapiens) (P13500 24-99 limits assumed): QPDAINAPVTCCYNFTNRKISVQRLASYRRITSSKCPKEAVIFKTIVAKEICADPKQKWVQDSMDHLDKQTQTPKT

Ki [1]: 267 nM
solubility kinetic at 24 h, 5 µM [2]: > 5 µM
solubility thermodynamic at 24 h [3]: 36.4 µM (≈ 12 µg/mL)
solubility thermodynamic at 24 h [4]: > 5000 µM
remaining at 24 h, 10 µM [5]: 100%
remaining at 24 h, 10 µM [6]: 100%
inhibition [10]: Active
inhibition [20]: inactive
inhibition [21]: inactive
SMILES: COc1cc(-c2cc(-c3ccc(Cl)cc3)nc(=O)[nH]2)ccc1O
inhibition in vivo at 0.3 µmol/kg (Mus musculus [7]): 48%
inhibition (Mus musculus [8]): inactive
inhibition (Mus musculus [9]): inactive
Activity (Mus musculus [11]): Non-Toxic
Activity (Mus musculus [12]): Non-Toxic
Activity (Mus musculus [13]): 0%
Activity (Mus musculus [14]): Non-Toxic
Activity (Mus musculus [15]): Non-Toxic
Activity (Mus musculus [16]): Non-Toxic
Activity (Mus musculus [17]): Non-Toxic
Activity (Mus musculus [18]): Non-Toxic
Activity (Mus musculus [19]): Non-Toxic
